High-throughput results as filed in PubChem BioAssay.
TRPC6 inhibitor – mouse TRPC6 channel inhibitors, primary screen, cell-based, HEK293, membrane potential dye; Short transient receptor potential channel 6 (Mus musculus), Q61143; ACh-evoked depolarization; stronger effect = lower value; B-score at 10 µM; 1.1% of 310,000 active;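 active means B-score under library mean minus 3 SD, initial fluorescence not abnormally high, positive integrated signal ratio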;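 further: B-score derived from integrated fluorescence ratio over the kinetic read; more negative B-score means stronger inhibition of depolarization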
Target sequence (Q61143 whole entry, looked up): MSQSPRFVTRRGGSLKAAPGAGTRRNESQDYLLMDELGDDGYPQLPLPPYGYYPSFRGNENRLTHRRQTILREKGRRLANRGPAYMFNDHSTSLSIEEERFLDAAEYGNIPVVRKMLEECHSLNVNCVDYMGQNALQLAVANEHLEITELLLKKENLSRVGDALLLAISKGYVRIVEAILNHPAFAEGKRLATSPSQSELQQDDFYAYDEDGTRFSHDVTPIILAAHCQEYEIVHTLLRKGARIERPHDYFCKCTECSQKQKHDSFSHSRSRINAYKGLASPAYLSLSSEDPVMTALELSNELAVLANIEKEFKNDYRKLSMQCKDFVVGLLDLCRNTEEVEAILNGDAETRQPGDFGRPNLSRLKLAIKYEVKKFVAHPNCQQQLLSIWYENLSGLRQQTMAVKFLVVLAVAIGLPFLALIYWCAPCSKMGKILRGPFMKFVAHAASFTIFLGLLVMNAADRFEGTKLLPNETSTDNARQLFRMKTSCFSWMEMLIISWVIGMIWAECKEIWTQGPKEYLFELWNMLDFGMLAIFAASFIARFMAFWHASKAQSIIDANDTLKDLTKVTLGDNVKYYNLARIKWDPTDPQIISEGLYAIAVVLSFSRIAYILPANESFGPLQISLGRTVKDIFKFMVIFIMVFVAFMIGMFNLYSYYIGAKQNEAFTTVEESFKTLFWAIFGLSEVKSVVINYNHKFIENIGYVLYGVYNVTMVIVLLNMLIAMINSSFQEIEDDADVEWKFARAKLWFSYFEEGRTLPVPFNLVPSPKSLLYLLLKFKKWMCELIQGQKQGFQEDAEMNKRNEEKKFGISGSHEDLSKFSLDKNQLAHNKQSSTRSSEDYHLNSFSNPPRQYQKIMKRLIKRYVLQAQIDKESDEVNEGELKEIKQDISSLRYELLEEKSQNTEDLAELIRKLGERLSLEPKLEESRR
TRPC4 PAM – positive allosteric modulators of TRPC4, primary screen, cell-based, mouse TRPC4beta, HEK293 mu-opioid, Fluo-4 calcium | B-score at 10 µM | Short transient receptor potential channel 4 (Mus musculus), Q9QUQ5 | DAMGO EC20, Fluo-4 Ca2+ flux; stronger effect = higher value | 0.42% of 310,000 active;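 active means B-score of calcium response area above 5 SD of library B-scores, with initial fluorescence ratio within 5 SD of library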;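 further: B-score of integrated fluorescence ratio over time as area under calcium response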
TRPC4 inh – inhibitors of mouse TRPC4 channel, primary screen, Fluo4 calcium, HEK293 TRPC4beta/mu-opioid cells. Short transient receptor potential channel 4 (Mus musculus), Q9QUQ5. DAMGO-evoked Fluo4 calcium flux; stronger effect = lower value. B-score at 10 µM. 0.39% of 300,000 active. AID 2247, 2010;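 active means B-score over 3 SD under the library average, no early fluorescence shift, positive overall ratio signal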
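Assay system: Stable TRPC4beta/mu-opioid receptor HEK293 cells | Reagent: DAMGO in two steps, submaximal then maximal | Compound dosing: Single concentration per test compound | Signal: Fluo4 Ca2+ flux fluorescence | Evaluation: Per-well B score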
TRPC6 act – mouse TRPC6 channel activators, primary screen, cell-based, HEK293, membrane potential dye. Short transient receptor potential channel 6 (Mus musculus), Q61143. 0.13% of 310,000 active. HEK293-TRPC6 membrane potential dye fluorescence; stronger effect = higher value. B-score at 10 µM;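 active means B-score of the integrated fluorescence ratio above library mean plus 3 SD, and starting fluorescence ratio within library mean plus 5 SD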;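 further: higher score means more depolarization so channel activation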
TRPC4 agonist – activators of mouse TRPC4 channel, primary screen, Fluo4 calcium, HEK293 TRPC4beta/mu-opioid cells. Short transient receptor potential channel 4 (Mus musculus), Q9QUQ5. Fluo4 calcium fluorescence; stronger effect = higher value. B-score at 10 µM. 0.49% of 310,000 active. AID 2237, 2010;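 active means B-score above 5 SD of library B-scores, and initial fluorescence ratio not above library mean plus 5 SD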;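 further: positive B-score marks a calcium rise read as TRPC4 activation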
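Material: HEK293 stable line with TRPC4beta plus mu-opioid receptor; technique: Fluo4 calcium-sensitive dye fluorescence, kinetic, 1 Hz baseline; timing: Fluo4 dye loading 45 min at room temperature, 110 s recording; controls: assay buffer as low control, maximal DAMGO as high control; read-out: integrated baseline-normalised fluorescence ratio, converted to per-well B score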
Active calls of the source: *. A selection: hits, their analogues and other compounds. The true share with any hit is near 2.3%.

`O=C(c1ccc(COc2ccccc2Cl)o1)N1CCCC1` gave TRPC6 inhibitor inactive, TRPC4 PAM inactive, TRPC4 inh inactive, TRPC6 act inactive and TRPC4 agonist inactive.
For CCCn1cc(C(=O)OCC)c(=O)c2cc(F)c(F)cc21 the results were TRPC6 inhibitor inactive, TRPC4 PAM inactive, TRPC4 inh inactive, TRPC6 act inactive and TRPC4 agonist inactive.
`COc1cccc(C(=O)N(C)CC2CCN(CCc3cccc(C(F)(F)F)c3)CC2)c1` gave TRPC6 inhibitor inactive, TRPC4 PAM inactive, TRPC4 inh inactive, TRPC6 act inactive and TRPC4 agonist 109*.
For O=C(N/N=C\c1ccc[nH]1)C1COc2ccccc2O1 (centres undefined) the results were TRPC6 inhibitor inactive, TRPC4 PAM inactive, TRPC4 inh inactive, TRPC6 act inactive and TRPC4 agonist 51*.
For Cc1cccc(C(=O)NCCN(C)C)c1 the results were TRPC6 inhibitor inactive, TRPC4 PAM inactive, TRPC4 inh inactive, TRPC6 act inactive and TRPC4 agonist 73*.
Screening O=C(C1CCCN(Cc2ccccc2F)C1)N1CCc2ccccc2C1 (centres undefined) returned TRPC6 inhibitor inactive, TRPC4 PAM inactive, TRPC4 inh inactive, TRPC6 act inactive and TRPC4 agonist 110*.
Screening Cc1[nH]c2ccccc2c1C(=O)CN1C(=O)NC(C)(c2ccc(Cl)cc2Cl)C1=O (centres undefined) returned TRPC6 inhibitor inactive, TRPC4 PAM 20*, TRPC4 inh inactive, TRPC6 act inactive and TRPC4 agonist inactive.
For CC(=O)[C@H]1[C@@H]2C(=O)N(c3cccc(Cl)c3)C(=O)[C@@H]2[C@H]2c3ccccc3C=CN21 the results were TRPC6 inhibitor inactive, TRPC4 PAM inactive, TRPC4 inh inactive, TRPC6 act inactive and TRPC4 agonist inactive.
CCOc1c(Cl)cc(CNCC(O)c2ccccc2)cc1OC (centres undefined) was read as TRPC6 inhibitor inactive, TRPC4 PAM inactive, TRPC4 inh -6*, TRPC6 act inactive and TRPC4 agonist inactive.
For O=C(CN1CCN(c2ncc(C(F)(F)F)cc2Cl)CC1)N1CCN(c2ncc(C(F)(F)F)cc2Cl)CC1 the results were TRPC6 inhibitor inactive, TRPC4 PAM inactive, TRPC4 inh inactive, TRPC6 act inactive and TRPC4 agonist 93*.
Screening Nc1ncc2c(n1)-c1ccccc1CC2 returned TRPC6 inhibitor inactive, TRPC4 PAM inactive, TRPC4 inh inactive, TRPC6 act inactive and TRPC4 agonist inactive.
O=C(Nc1ccccc1-c1ccccc1)c1cnccn1 was read as TRPC6 inhibitor inactive, TRPC4 PAM 13*, TRPC4 inh inactive, TRPC6 act inactive and TRPC4 agonist inactive.
COc1ccc(C2=NN(C(=O)c3ccccc3)C(c3ccc(OC)c(OC)c3)C2)c(O)c1 (centres undefined) was read as TRPC6 inhibitor inactive, TRPC4 PAM inactive, TRPC4 inh -7*, TRPC6 act inactive and TRPC4 agonist inactive.
For Cc1c(C(=O)NCc2ccc3c(c2)OCO3)cccc1[N+](=O)[O-] the results were TRPC6 inhibitor inactive, TRPC4 PAM inactive, TRPC4 inh inactive, TRPC6 act inactive and TRPC4 agonist inactive.
CC(C)(C)C(=O)Nc1ccc(S(=O)(=O)N2CCCC2)cc1 was read as TRPC6 inhibitor inactive, TRPC4 PAM inactive, TRPC4 inh inactive, TRPC6 act inactive and TRPC4 agonist inactive.
COc1cc(NS(=O)(=O)c2ccc(NC(=S)NC(=O)c3ccc(F)c(F)c3)cc2)nc(OC)n1 was read as TRPC6 inhibitor inactive, TRPC4 PAM inactive, TRPC4 inh inactive, TRPC6 act inactive and TRPC4 agonist inactive.
`O=C(CCn1c(=O)[nH]c2ccsc2c1=O)N1CCN(c2ccc([N+](=O)[O-])cc2)CC1` gave TRPC6 inhibitor inactive, TRPC4 PAM inactive, TRPC4 inh inactive, TRPC6 act inactive and TRPC4 agonist inactive.
